Values after ≈ are worked out from the molar mass of the structure shown. Active and inactive are the calls of the source. No cut-off for these calls is given here.
Legend:
[1] = Cytotoxicity against human A549 cells by MTT assay; type: cell-based
Outline: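 Adherent A549 cells passaged in DMEM with 10% fetal calf serum and 2 mM glutamine, at 37 °C, 5% CO2, 90% humidity. MTT test. CC50 is the concentration that inhibits culture growth by 50%.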

[2] = test system: Staphylococcus aureus; test: Antibacterial activity against Staphylococcus aureus FDA 209 P; type: functional
Outline: (§1)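 Strains grown in modified Gause's nutrient medium N 2, inoculum 10⁶ cells/ml. Test compound dissolved in 50% aqueous methanol, added at ten volume percent of the medium. Growth controls: medium without additions, medium with solvent mixture, and clinical antibiotics (amikacin, ciprofloxacin, isoniazid, rifampicin, oxacillin, vancomycin).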

[3] = test system: Leuconostoc mesenteroides; test: Antibacterial activity against Leuconostoc mesenteroides VKPM B-4177; type: functional; outline: as §1
[4] = test system: Staphylococcus aureus; test: Antibacterial activity against Staphylococcus aureus INA 00761; type: functional; outline: as §1
[5] = test system: Mycolicibacterium smegmatis; test: Antibacterial activity against Mycobacterium smegmatis VKPM Ac-1339; type: functional; outline: as §1
[6] = test system: Mycolicibacterium smegmatis; test: Antibacterial activity against Mycobacterium smegmatis mc2155; type: functional
Outline: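 Strains were grown in modified Gause's nutrient medium N 2 at 10⁶ cells/ml. The compound was dissolved in 50% aqueous methanol and added at 10 volume percent of the medium. Controls were untreated cultures, medium with the solvent mixture, and clinical antibiotics.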

[7] = test system: Micrococcus luteus; test: Antibacterial activity against Micrococcus luteus NCTC 8340; type: functional; outline: as §1
[8] = test system: Bacillus subtilis; test: Antibacterial activity against Bacillus subtilis ATCC 6633; type: functional; outline: as §1
[9] = test system: Aspergillus amoenus; test: Antifungal activity against Aspergillus-amoenus SRX7729194 STG-106 assessed as reduction in fungal growth at 0.1 to 3.5 mM measured for 24 days by drop dilution assay relative to control; type: functional; conditions: dose 0.1-3.5 mM, time 24.0 day
Outline: (§2)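 Drop-dilution method. Suspension plated on CDA with or without compound (screening range 0.1–3.5 mM); 5-fluorocytosine positive control. Incubated at 26 °C. Inhibition % = (Dc−Dt)/Dc × 100 from colony diameters; triplicate, repeated at least twice.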

[10] = test system: Cladosporium halotolerans; test: Antifungal activity against Cladosporium-halotolerans SRX7729178 STG-52B assessed as reduction in fungal growth at 0.1 to 3.5 mM measured for 24 days by drop dilution assay relative to control; type: functional; conditions: dose 0.1-3.5 mM, time 24.0 day; outline: as §2
[11] = test system: Microascus paisii; test: Antifungal activity against Microascus-paisii SRX7729192 STG-103 assessed as reduction in fungal growth at 0.1 to 3.5 mM measured for 24 days by drop dilution assay relative to control; type: functional; conditions: dose 0.1-3.5 mM, time 24.0 day; outline: as §2
[12] = test system: Aspergillus; test: Antifungal activity against Aspergillus SRX7729186 STG-93W assessed as reduction in fungal growth at 0.1 to 3.5 mM measured for 24 days by drop dilution assay relative to control; type: functional; conditions: dose 0.1-3.5 mM, time 24.0 day; outline: as §2
[13] = test system: Alternaria chartarum; test: Antifungal activity against Ulocladium chartarum SRX7729176 STG-36 assessed as reduction in fungal growth at 0.1 to 3.5 mM measured for 24 days by drop dilution assay relative to control; type: functional; conditions: dose 0.1-3.5 mM, time 24.0 day; outline: as §2
[14] = test system: Aspergillus versicolor; test: Antifungal activity against Aspergillus versicolor SRX7729174 STG-25G assessed as reduction in fungal growth at 0.1 to 3.5 mM measured for 24 days by drop dilution assay relative to control; type: functional; conditions: dose 0.1-3.5 mM, time 24.0 day; outline: as §2
[15] = test system: Cladosporium parahalotolerans; test: Antifungal activity against Cladosporium-parahalotolerans SRX7729188 STG-93B assessed as reduction in fungal growth at 0.1 to 3.5 mM measured for 24 days by drop dilution assay relative to control; type: functional; conditions: dose 0.1-3.5 mM, time 24.0 day; outline: as §2
[16] = test system: Simplicillium lamellicola; test: Antifungal activity against Simplicilium-lamellicola SRX772919 STG-96 assessed as reduction in fungal growth at 0.1 to 3.5 mM measured for 24 days by drop dilution assay relative to control; type: functional; conditions: dose 0.1-3.5 mM, time 24.0 day; outline: as §2
[17] = test system: Aspergillus creber; test: Antifungal activity against Aspergillus-creber SRX7729180 STG-57 assessed as reduction in fungal growth at 0.1 to 3.5 mM measured for 24 days by drop dilution assay relative to control; type: functional; conditions: dose 0.1-3.5 mM, time 24.0 day; outline: as §2
[18] = test system: Aspergillus versicolor; test: Antifungal activity against Aspergillus versicolor SRX7729182 STG-25G assessed as reduction in fungal growth at 0.1 to 3.5 mM measured for 24 days by drop dilution assay relative to control; type: functional; conditions: dose 0.1-3.5 mM, time 24.0 day; outline: as §2

CCCCCCCCNc1ccn([C@@H]2O[C@H](CO)[C@@H](O)[C@H]2O)c(=O)n1
CC50 [1]: 90 µM | MIC [2]: > 200 µM | MIC [3]: > 200 µM | MIC [4]: > 200 µM | MIC [5]: > 200 µM | MIC [6]: > 200 µM | MIC [7]: > 200 µM | MIC [8]: > 200 µM

CCCCCCCCCCNc1ccn([C@@H]2O[C@H](CO)[C@@H](O)[C@H]2O)c(=O)n1
CC50 [1]: 90 µM | MIC [2]: > 200 µM | MIC [3]: > 200 µM | MIC [4]: > 200 µM | MIC [5]: > 200 µM | MIC [6]: > 200 µM | MIC [7]: > 200 µM | MIC [8]: > 200 µM

NCC[C@H](O)C(=O)N[C@@H]1C[C@H](N)[C@@H](O[C@H]2O[C@H](CN)[C@@H](O)[C@H](O)[C@H]2O)[C@H](O)[C@H]1O[C@H]1O[C@H](CO)[C@@H](O)[C@H](N)[C@H]1O [AMIKACIN]
MIC [2]: 3.4 µM (≈ 1.99 µg/mL) | MIC [4]: 5 µM (≈ 2.93 µg/mL) | MIC [5]: 29 µM (≈ 17 µg/mL) | MIC [6]: 50 µM (≈ 29.3 µg/mL) | MIC [7]: 1 µM (≈ 0.586 µg/mL) | MIC [8]: 7 µM (≈ 4.1 µg/mL)

O=C(O)c1cn(C2CC2)c2cc(N3CCNCC3)c(F)cc2c1=O [CIPROFLOXACIN]
MIC [2]: 3 µM (≈ 0.994 µg/mL) | MIC [4]: 12 µM (≈ 3.98 µg/mL) | MIC [5]: 12 µM (≈ 3.98 µg/mL) | MIC [6]: 15 µM (≈ 4.97 µg/mL)

Cc1onc(-c2ccccc2)c1C(=O)N[C@@H]1C(=O)N2[C@@H]1SC(C)(C)[C@@H]2C(=O)O [OXACILLIN]
MIC [2]: 2.5 µM (≈ 1 µg/mL) | MIC [4]: 80 µM (≈ 32.1 µg/mL)

CCCCCCCCCCNc1ccn([C@H]2C[C@H](O)[C@@H](CO)O2)c(=O)n1
CC50 [1]: 200 µM | MIC [2]: > 140 µM | MIC [3]: 140 µM (≈ 51.4 µg/mL) | MIC [4]: > 140 µM | MIC [5]: 140 µM (≈ 51.4 µg/mL) | MIC [6]: 140 µM (≈ 51.4 µg/mL) | MIC [7]: 140 µM (≈ 51.4 µg/mL) | MIC [8]: 140 µM (≈ 51.4 µg/mL)

CCCCCCCCCCCCNc1ccn([C@H]2C[C@H](O)[C@@H](CO)O2)c(=O)n1
CC50 [1]: 100 µM | MIC [2]: 70 µM (≈ 27.7 µg/mL) | MIC [3]: 70 µM (≈ 27.7 µg/mL) | MIC [4]: 70 µM (≈ 27.7 µg/mL) | MIC [5]: 70 µM (≈ 27.7 µg/mL) | MIC [6]: 70 µM (≈ 27.7 µg/mL) | MIC [7]: 70 µM (≈ 27.7 µg/mL) | MIC [8]: 70 µM (≈ 27.7 µg/mL)

COCCOCCOCCNc1nc(=O)n([C@H]2C[C@H](O)[C@@H](CO)O2)cc1C
CC50 [1]: 90 µM | MIC [2]: > 200 µM | MIC [3]: > 200 µM | MIC [4]: > 200 µM | MIC [5]: > 200 µM | MIC [6]: > 200 µM | MIC [7]: > 200 µM | MIC [8]: > 200 µM

Cc1cn([C@H]2C[C@H](O)[C@@H](CO)O2)c(=O)nc1NCCc1ccccc1
CC50 [1]: 90 µM | MIC [2]: > 200 µM | MIC [3]: > 200 µM | MIC [4]: > 200 µM | MIC [5]: > 200 µM | MIC [6]: > 200 µM | MIC [7]: > 200 µM | MIC [8]: > 200 µM

O=c1nc(NCCCCc2ccccc2)ccn1[C@H]1C[C@H](O)[C@@H](CO)O1
CC50 [1]: 90 µM | MIC [2]: > 200 µM | MIC [3]: > 200 µM | MIC [4]: > 200 µM | MIC [5]: > 200 µM | MIC [6]: > 200 µM | MIC [7]: > 200 µM | MIC [8]: > 200 µM

CCCCCCCCCCCCCCNc1ccn([C@H]2C[C@H](O)[C@@H](CO)O2)c(=O)n1
CC50 [1]: 90 µM | MIC [2]: > 200 µM | MIC [3]: > 200 µM | MIC [4]: > 200 µM | MIC [5]: > 200 µM | MIC [6]: > 200 µM | MIC [7]: > 200 µM | MIC [8]: > 200 µM

CO[C@H]1/C=C/O[C@@]2(C)Oc3c(C)c(O)c4c(O)c(c(/C=N/N5CCN(C)CC5)c(O)c4c3C2=O)NC(=O)/C(C)=C\C=C\[C@H](C)[C@H](O)[C@@H](C)[C@@H](O)[C@@H](C)[C@H](OC(C)=O)[C@@H]1C [RIFAMPIN]
MIC [5]: 10 µM (≈ 8.23 µg/mL) | MIC [6]: 5 µM (≈ 4.11 µg/mL)

CCCCCCCCNc1ccn([C@H]2C[C@H](O)[C@@H](CO)O2)c(=O)n1
CC50 [1]: 90 µM | MIC [2]: > 200 µM | MIC [3]: > 200 µM | MIC [4]: > 200 µM | MIC [5]: > 200 µM | MIC [6]: > 200 µM | MIC [7]: > 200 µM | MIC [8]: > 200 µM

CCCCCCNc1nc(=O)n([C@H]2C[C@H](O)[C@@H](CO)O2)cc1C
CC50 [1]: 90 µM | MIC [2]: > 200 µM | MIC [3]: > 200 µM | MIC [4]: > 200 µM | MIC [5]: > 200 µM | MIC [6]: > 200 µM | MIC [7]: > 200 µM | MIC [8]: > 200 µM

CCCCCCCCCCNc1nc(=O)n([C@H]2C[C@H](O)[C@@H](CO)O2)cc1C
inhibition [9]: inactive | inhibition [10]: inactive | inhibition [11]: inactive | CC50 [1]: 156 µM | inhibition [12]: inactive | inhibition [13]: inactive | MIC [2]: 50 µM (≈ 19.1 µg/mL) | inhibition [14]: inactive | MIC [3]: 50 µM (≈ 19.1 µg/mL) | MIC [4]: 50 µM (≈ 19.1 µg/mL) | MIC [5]: 50 µM (≈ 19.1 µg/mL) | inhibition [15]: inactive | MIC [6]: 50 µM (≈ 19.1 µg/mL) | MIC [7]: 50 µM (≈ 19.1 µg/mL) | inhibition [16]: inactive | inhibition [17]: inactive | inhibition [18]: inactive | MIC [8]: 50 µM (≈ 19.1 µg/mL)

CCCCCCCCNc1nc(=O)n([C@H]2C[C@H](O)[C@@H](CO)O2)cc1C
inhibition [9]: Active | inhibition [10]: Active | inhibition [11]: Active | CC50 [1]: 90 µM | inhibition [12]: Active | inhibition [13]: Active | MIC [2]: > 200 µM | inhibition [14]: Active | MIC [3]: > 200 µM | MIC [4]: > 200 µM | MIC [5]: > 200 µM | inhibition [15]: Active | MIC [6]: > 200 µM | MIC [7]: > 200 µM | inhibition [16]: Active | inhibition [17]: Active | inhibition [18]: Active | MIC [8]: > 200 µM

CN[C@H](CC(C)C)C(=O)N[C@H]1C(=O)N[C@@H](CC(N)=O)C(=O)N[C@H]2C(=O)N[C@H]3C(=O)N[C@H](C(=O)N[C@H](C(=O)O)c4cc(O)cc(O)c4-c4cc3ccc4O)[C@H](O)c3ccc(c(Cl)c3)Oc3cc2cc(c3O[C@@H]2O[C@H](CO)[C@@H](O)[C@H](O)[C@H]2O[C@H]2C[C@](C)(N)[C@H](O)[C@H](C)O2)Oc2ccc(cc2Cl)[C@H]1O [VANCOMYCIN]
MIC [3]: > 275 µM

Nc1nc(=O)[nH]cc1F
inhibition [9]: Active | inhibition [10]: Active | inhibition [11]: Active | inhibition [12]: Active | inhibition [13]: Active | inhibition [14]: Active | inhibition [15]: Active | inhibition [16]: Active | inhibition [17]: Active | inhibition [18]: Active

NNC(=O)c1ccncc1 [ISONIAZID]
MIC [5]: 2 µM (≈ 0.274 µg/mL) | MIC [6]: 29 µM (≈ 3.98 µg/mL)

From ChEMBL document CHEMBL4732208, “Discovery of novel N-alkylcytidines as promising antimicrobial agents” (Eur J Med Chem, 2021)
